Here are results for 14 compounds from ChEMBL document CHEMBL2040785, “Regioselective synthesis and antimicrobial studies of ester linked 1,4-disubstituted 1,2,3-bistriazoles” (2012).

Converted amounts (≈) assume the structure as drawn.

Holding throughout (assay type): functional
In one experiment the test system is Aspergillus niger. Briefly: Antifungal activity against Aspergillus niger MTCC 282 after 120 hrs by serial dilution method. The conditions noted are these: MTCC 282, 120 h. The gist of the method: (§1)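 Tube serial dilution MIC in Sabouraud dextrose broth. Stocks of 100 µg/ml were diluted in 1 ml sterile medium to 50–3.12 µg/ml, and each tube was inoculated with 100 µL of fungal suspension in sterile saline. Incubation at 25 ± 1 °C, 48 h for C. albicans and 120 h for A. niger. Fluconazole was the reference drug and DMSO the solvent control.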

The test system of a further experiment is Candida albicans. Briefly: Antifungal activity against Candida albicans MTCC 183 after 48 hrs by serial dilution method. The conditions noted are these: MTCC 183, 48 h. A digest of the protocol:
as §1

Another experiment concerns Escherichia coli. Briefly: Antibacterial activity against Escherichia coli MTCC 7443 after 24 hrs by serial dilution method. The conditions noted are these: MTCC 7443, 24 h. The gist of the method: (§2)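 Tube serial dilution MIC. Compounds held as 100 µg/ml stocks and serially diluted in tubes of 1 ml sterile double strength nutrient broth to 50–3.12 µg/ml. Each tube was inoculated with 100 µL of bacterial suspension in sterile saline. Incubation at 37 ± 1 °C for 24 h. Norfloxacin was the reference drug and DMSO the solvent control.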

Another experiment concerns Bacillus subtilis. Briefly: Antibacterial activity against Bacillus subtilis MTCC 441 after 24 hrs by serial dilution method. The conditions noted are these: MTCC 441, 24 h. The gist of the method:
as §2

On to `O=C(CCC(=O)OCc1cn(CCc2ccccc2)nn1)OCc1cn(CCc2ccccc2)nn1`, for which the MIC (commonly the smallest concentration in the dilution series that meets the test's criterion for growth inhibition) in the experiment on Aspergillus niger worked out at 25.6 µM (≈ 12.5 µg/mL); against Candida albicans, 12.8 µM (≈ 6.25 µg/mL); against Escherichia coli, 12.8 µM (≈ 6.25 µg/mL); with Bacillus subtilis, 25.6 µM (≈ 12.5 µg/mL).
On to `O=C(CC(=O)OCc1cn(CCc2ccccc2)nn1)OCc1cn(CCc2ccccc2)nn1`, for which the MIC against Aspergillus niger, in the experiment on Candida albicans, against Escherichia coli and in the experiment on Bacillus subtilis was 26.3 µM (≈ 12.5 µg/mL) throughout.
On to `O=C(OCc1cn(CCc2ccccc2)nn1)c1cccc(C(=O)OCc2cn(CCc3ccccc3)nn2)c1`, for which the minimum inhibitory concentration (MIC) in the experiment on Aspergillus niger, in the experiment on Candida albicans, with Escherichia coli and against Bacillus subtilis was 23.3 µM (≈ 12.5 µg/mL) each time.
For `O=C(OCc1cn(Cc2ccccc2)nn1)c1cccc(C(=O)OCc2cn(Cc3ccccc3)nn2)n1`, the MIC stood at 24.6 µM (≈ 12.5 µg/mL) in the experiment with Aspergillus niger, 12.3 µM (≈ 6.27 µg/mL) against Candida albicans, 12.3 µM (≈ 6.27 µg/mL) against Escherichia coli and 12.3 µM (≈ 6.27 µg/mL) against Bacillus subtilis.
Regarding `O=C(CCCC(=O)OCc1cn(CCc2ccccc2)nn1)OCc1cn(CCc2ccccc2)nn1`, the minimal inhibitory concentration (MIC) against Aspergillus niger, against Candida albicans, against Escherichia coli and with Bacillus subtilis was 24.9 µM (≈ 12.5 µg/mL) in each case.
Take `O=C(CC(=O)OCc1cn(Cc2ccccc2)nn1)OCc1cn(Cc2ccccc2)nn1`: the MIC in the experiment with Aspergillus niger is 14 µM (≈ 6.25 µg/mL); with Candida albicans it was 14 µM (≈ 6.25 µg/mL); in the experiment on Escherichia coli, 28 µM (≈ 12.5 µg/mL); in the experiment with Bacillus subtilis it was 28 µM (≈ 12.5 µg/mL).
In the case of `O=C(CCCCC(=O)OCc1cn(Cc2ccccc2)nn1)OCc1cn(Cc2ccccc2)nn1`, the MIC amounted to 12.8 µM (≈ 6.25 µg/mL) against Aspergillus niger, 12.8 µM (≈ 6.25 µg/mL) with Candida albicans, 12.8 µM (≈ 6.25 µg/mL) against Escherichia coli and 25.6 µM (≈ 12.5 µg/mL) against Bacillus subtilis.
In the case of `CCn1cc(C(=O)O)c(=O)c2cc(F)c(N3CCNCC3)cc21` [NORFLOXACIN], the MIC in the experiment on Escherichia coli and with Bacillus subtilis was 9.8 µM (≈ 3.13 µg/mL) each time.
Take `O=C(CCCCC(=O)OCc1cn(CCc2ccccc2)nn1)OCc1cn(CCc2ccccc2)nn1`: the MIC with Aspergillus niger was 24.2 µM (≈ 12.5 µg/mL); in the experiment on Candida albicans, 12.1 µM (≈ 6.25 µg/mL); in the experiment on Escherichia coli, 24.2 µM (≈ 12.5 µg/mL); against Bacillus subtilis, 24.2 µM (≈ 12.5 µg/mL).
On to `O=C(OCc1cn(CCc2ccccc2)nn1)c1ccc(C(=O)OCc2cn(CCc3ccccc3)nn2)cc1`, for which the minimum inhibitory concentration (MIC) with Aspergillus niger, against Candida albicans, against Escherichia coli and against Bacillus subtilis was 23.3 µM (≈ 12.5 µg/mL) each time.
Consider `O=C(CCCC(=O)OCc1cn(Cc2ccccc2)nn1)OCc1cn(Cc2ccccc2)nn1`, for which the minimal inhibitory concentration (MIC) was determined as 26.3 µM (≈ 12.5 µg/mL) against Aspergillus niger, 13.5 µM (≈ 6.41 µg/mL) against Candida albicans, 26.3 µM (≈ 12.5 µg/mL) against Escherichia coli and 26.3 µM (≈ 12.5 µg/mL) against Bacillus subtilis.
As to `O=C(CCC(=O)OCc1cn(Cc2ccccc2)nn1)OCc1cn(Cc2ccccc2)nn1`, the MIC stood at 27.1 µM (≈ 12.5 µg/mL) against Aspergillus niger, 13.5 µM (≈ 6.22 µg/mL) with Candida albicans, 27.1 µM (≈ 12.5 µg/mL) against Escherichia coli and 27.1 µM (≈ 12.5 µg/mL) against Bacillus subtilis.
As to `OC(Cn1cncn1)(Cn1cncn1)c1ccc(F)cc1F` [FLUCONAZOLE], the MIC with Aspergillus niger and in the experiment with Candida albicans was 10.2 µM (≈ 3.12 µg/mL) in each case.
Take `O=C(OCc1cn(CCc2ccccc2)nn1)c1cccc(C(=O)OCc2cn(CCc3ccccc3)nn2)n1`: the MIC with Aspergillus niger, against Candida albicans, with Escherichia coli and with Bacillus subtilis was 23.3 µM (≈ 12.5 µg/mL) in each case.
